Results taken from ChEMBL document CHEMBL4610063, “Mangiferin: A promising natural xanthone from Mangifera indica for the control of acyclovir - resistant herpes simplex virus 1 infection” (Bioorg Med Chem, 2020).
Active and inactive are the calls of the source. No cut-off for these calls is given here.

Assays:
Type in all cases: functional, organism-based
Human alphaherpesvirus 1 [1] = assay: Antiviral activity against ACV-sensitive Herpes simplex virus 1 KOS infected in male Balb/c mouse assessed as reduction in ulcerated lesion at 50 mg/g applied topically as cream formulation 5 times a day at 3 hrs interval for 10 days measured on day 7 post infection; details: strain KOS
Procedure, shortened: (§1)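 Balb/c mice (5 weeks, 22–27 g; six per group, sexes tested separately) had the right mid-flank depilated under i.p. anaesthesia and needle-scarified 24 h later. They were inoculated with 70 μL HSV-1 KOS (10^5 PFU/mL). From 4 h post-infection, O/W emulsion with 0.7% w/w mangiferin or ACV cream (50 mg/g) was applied topically 5 times daily for 10 days. Lesions were scored daily.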

Human alphaherpesvirus 1 [2] = assay: Antiviral activity against ACV-resistant Herpes simplex virus 1 AR-29 infected in male Balb/c mouse assessed as reduction in ulcerated lesion at 50 mg/g applied topically as cream formulation 5 times a day at 3 hrs interval for 10 days measured on day 5 post infection
Procedure, shortened: (§2)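 Balb/c mice, 5 weeks old, six per group. Right mid-flank depilated under i.p. anaesthesia, needle-scarified 24 h later and inoculated with 70 μL HSV-1 AR-29 (10^5 PFU/mL). Topical 0.7% w/w O/W emulsion or ACV cream (50 mg/g) starts 4 h post-infection, 5 times daily for 10 days. Lesions are scored daily.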

Human alphaherpesvirus 1 [3] = assay: Antiviral activity against ACV-sensitive Herpes simplex virus 1 KOS infected in male Balb/c mouse assessed as reduction in ulcerated lesion at 50 mg/g applied topically as cream formulation 5 times a day at 3 hrs interval for 10 days measured on day 2 post infection; details: strain KOS; procedure, shortened: as §1
Human alphaherpesvirus 1 [4] = assay: Antiviral activity against ACV-resistant Herpes simplex virus 1 AR-29 infected in female Balb/c mouse assessed as reduction in skin lesion at 50 mg/g applied topically as cream formulation 5 times a day at 3 hrs interval for 10 days; procedure, shortened: as §2
Human alphaherpesvirus 1 [5] = assay: Antiviral activity against ACV-resistant Herpes simplex virus 1 AR-29 infected in male Balb/c mouse assessed as reduction in zosteriform lesion at 50 mg/g applied topically as cream formulation 5 times a day at 3 hrs interval for 10 days measured on day 5 post infection; procedure, shortened: as §2
Human alphaherpesvirus 1 [6] = assay: Antiviral activity against ACV-resistant Herpes simplex virus 1 AR-29 infected in female Balb/c mouse assessed as reduction in zosteriform lesion at 50 mg/g applied topically as cream formulation 5 times a day at 3 hrs interval for 10 days measured on day 7 post infection; procedure, shortened: as §2
Human alphaherpesvirus 1 [7] = assay: Antiviral activity against ACV-sensitive Herpes simplex virus 1 KOS infected in female Balb/c mouse assessed as reduction in ulcerated lesion at 50 mg/g applied topically as cream formulation 5 times a day at 3 hrs interval for 10 days measured on day 3 to day 5 post infection; details: strain KOS; procedure, shortened: as §1

Nc1nc2c(ncn2COCCO)c(=O)[nH]1
Activity (Human alphaherpesvirus 1 [1]): Active
Activity (Human alphaherpesvirus 1 [2]): inactive
Activity (Human alphaherpesvirus 1 [3]): inactive
Activity (Human alphaherpesvirus 1 [4]): inactive
Activity (Human alphaherpesvirus 1 [5]): inactive
Activity (Human alphaherpesvirus 1 [6]): Active
Activity (Human alphaherpesvirus 1 [7]): inactive
